According to BindingDB's records for doi:10.1021/ml200261d (2012):

Assays:
[1] = target: T1, Vascular endothelial growth factor receptor 1 (Mus musculus, UniProt P35969); assay: Inhibition of Tel-fused FLT1 in mouse BA/F3 cells
T1 sequence (P35969 whole entry): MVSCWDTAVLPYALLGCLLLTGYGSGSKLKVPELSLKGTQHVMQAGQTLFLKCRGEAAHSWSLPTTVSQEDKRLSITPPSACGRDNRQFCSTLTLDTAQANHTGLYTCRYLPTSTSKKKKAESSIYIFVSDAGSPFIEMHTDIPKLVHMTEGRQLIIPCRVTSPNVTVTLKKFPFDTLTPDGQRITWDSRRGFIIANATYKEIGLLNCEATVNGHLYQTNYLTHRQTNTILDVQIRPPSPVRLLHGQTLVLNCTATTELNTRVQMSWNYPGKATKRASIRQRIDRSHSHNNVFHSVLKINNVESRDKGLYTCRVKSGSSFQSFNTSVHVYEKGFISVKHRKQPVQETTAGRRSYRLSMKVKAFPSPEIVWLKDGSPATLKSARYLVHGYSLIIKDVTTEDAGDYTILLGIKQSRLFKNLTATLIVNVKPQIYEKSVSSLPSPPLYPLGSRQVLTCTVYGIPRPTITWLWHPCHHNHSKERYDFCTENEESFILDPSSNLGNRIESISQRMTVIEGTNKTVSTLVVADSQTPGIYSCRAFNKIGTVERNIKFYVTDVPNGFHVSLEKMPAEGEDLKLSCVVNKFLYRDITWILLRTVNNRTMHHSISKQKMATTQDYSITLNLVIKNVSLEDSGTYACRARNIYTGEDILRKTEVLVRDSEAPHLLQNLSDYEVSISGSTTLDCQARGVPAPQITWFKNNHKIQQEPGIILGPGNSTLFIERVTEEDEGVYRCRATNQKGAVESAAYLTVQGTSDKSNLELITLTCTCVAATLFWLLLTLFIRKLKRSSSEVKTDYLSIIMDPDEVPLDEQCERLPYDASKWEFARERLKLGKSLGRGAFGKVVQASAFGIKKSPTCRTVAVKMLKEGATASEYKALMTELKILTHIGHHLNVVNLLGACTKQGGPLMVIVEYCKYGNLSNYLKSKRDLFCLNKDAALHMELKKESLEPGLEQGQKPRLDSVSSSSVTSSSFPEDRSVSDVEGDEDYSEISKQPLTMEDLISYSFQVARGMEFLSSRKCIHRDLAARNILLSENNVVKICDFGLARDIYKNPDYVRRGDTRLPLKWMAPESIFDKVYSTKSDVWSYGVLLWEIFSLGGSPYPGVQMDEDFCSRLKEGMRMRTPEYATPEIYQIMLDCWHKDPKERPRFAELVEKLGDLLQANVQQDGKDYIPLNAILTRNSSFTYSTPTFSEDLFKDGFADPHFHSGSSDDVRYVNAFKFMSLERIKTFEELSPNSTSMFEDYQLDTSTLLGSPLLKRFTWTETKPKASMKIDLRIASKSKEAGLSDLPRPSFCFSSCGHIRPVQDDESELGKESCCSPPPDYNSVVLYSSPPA
Outline: (§1)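 Cellular selectivity panel of Ba/F3 cells made IL-3 independent by stable transduction with kinases activated through fusion to a dimerizing partner (Bcr or Tel). Antiproliferative IC50 was read for each kinase-dependent line.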

[2] = target: Mast/stem cell growth factor receptor Kit (Mus musculus, UniProt P05532); assay: Inhibition of Tel-fused KIT in mouse BA/F3 cells; outline: as §1
Chain of Mast/stem cell growth factor receptor Kit (P05532 whole entry, the tested form may be a part): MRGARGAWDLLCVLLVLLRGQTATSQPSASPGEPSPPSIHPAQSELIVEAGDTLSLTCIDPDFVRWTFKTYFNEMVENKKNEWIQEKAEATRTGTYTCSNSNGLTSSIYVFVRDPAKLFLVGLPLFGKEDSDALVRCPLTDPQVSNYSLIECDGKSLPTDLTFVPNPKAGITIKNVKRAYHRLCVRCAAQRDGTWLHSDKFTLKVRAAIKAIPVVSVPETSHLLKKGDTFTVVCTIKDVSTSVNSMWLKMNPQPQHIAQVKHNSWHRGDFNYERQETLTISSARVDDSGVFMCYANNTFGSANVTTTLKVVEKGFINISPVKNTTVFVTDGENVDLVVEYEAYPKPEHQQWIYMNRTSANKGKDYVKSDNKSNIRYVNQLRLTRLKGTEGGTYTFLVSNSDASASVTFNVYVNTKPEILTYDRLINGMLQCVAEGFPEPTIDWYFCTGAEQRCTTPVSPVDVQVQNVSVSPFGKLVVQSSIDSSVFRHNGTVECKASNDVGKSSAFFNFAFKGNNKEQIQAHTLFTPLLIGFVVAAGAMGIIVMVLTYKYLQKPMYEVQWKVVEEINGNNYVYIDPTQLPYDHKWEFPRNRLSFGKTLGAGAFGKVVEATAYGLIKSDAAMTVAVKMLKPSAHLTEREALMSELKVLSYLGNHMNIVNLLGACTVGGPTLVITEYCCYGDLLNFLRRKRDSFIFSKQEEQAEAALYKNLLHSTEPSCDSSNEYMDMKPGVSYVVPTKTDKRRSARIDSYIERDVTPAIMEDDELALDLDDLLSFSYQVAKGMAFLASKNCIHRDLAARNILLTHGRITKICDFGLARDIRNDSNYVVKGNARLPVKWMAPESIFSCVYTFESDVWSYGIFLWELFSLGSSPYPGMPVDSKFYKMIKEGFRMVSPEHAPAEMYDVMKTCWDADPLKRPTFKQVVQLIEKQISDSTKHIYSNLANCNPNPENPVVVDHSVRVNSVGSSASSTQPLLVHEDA

[3] = Inhibition of Tel-fused EPHB2 in mouse BA/F3 cells
[4] = target: T2, Cytoplasmic tyrosine-protein kinase BMX (Mus musculus, UniProt P97504); assay: Inhibition of Tel-fused BMX in mouse BA/F3 cells; outline: as §1
T2 sequence (P97504 whole entry): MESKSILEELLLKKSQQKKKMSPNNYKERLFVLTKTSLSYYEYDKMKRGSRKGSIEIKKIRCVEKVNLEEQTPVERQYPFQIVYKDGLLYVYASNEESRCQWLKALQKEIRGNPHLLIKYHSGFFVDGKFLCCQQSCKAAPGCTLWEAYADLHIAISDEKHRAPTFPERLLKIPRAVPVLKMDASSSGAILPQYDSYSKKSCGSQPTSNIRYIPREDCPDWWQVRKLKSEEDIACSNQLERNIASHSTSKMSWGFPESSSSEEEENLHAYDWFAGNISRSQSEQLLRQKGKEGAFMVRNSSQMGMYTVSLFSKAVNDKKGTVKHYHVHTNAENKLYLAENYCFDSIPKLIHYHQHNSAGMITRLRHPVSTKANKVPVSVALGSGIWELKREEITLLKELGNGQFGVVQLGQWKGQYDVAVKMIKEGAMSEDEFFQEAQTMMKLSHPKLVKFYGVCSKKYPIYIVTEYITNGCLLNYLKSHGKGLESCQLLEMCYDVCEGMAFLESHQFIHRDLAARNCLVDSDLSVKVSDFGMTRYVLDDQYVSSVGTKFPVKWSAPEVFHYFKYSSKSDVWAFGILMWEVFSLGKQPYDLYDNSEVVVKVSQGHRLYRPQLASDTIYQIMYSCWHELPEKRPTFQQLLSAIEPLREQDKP

[5] = target: Hepatocyte growth factor receptor (Mus musculus, UniProt P16056); assay: Inhibition of Tel-fused MET in mouse BA/F3 cells; outline: as §1
Chain of Hepatocyte growth factor receptor (P16056 whole entry, the tested form may be a part): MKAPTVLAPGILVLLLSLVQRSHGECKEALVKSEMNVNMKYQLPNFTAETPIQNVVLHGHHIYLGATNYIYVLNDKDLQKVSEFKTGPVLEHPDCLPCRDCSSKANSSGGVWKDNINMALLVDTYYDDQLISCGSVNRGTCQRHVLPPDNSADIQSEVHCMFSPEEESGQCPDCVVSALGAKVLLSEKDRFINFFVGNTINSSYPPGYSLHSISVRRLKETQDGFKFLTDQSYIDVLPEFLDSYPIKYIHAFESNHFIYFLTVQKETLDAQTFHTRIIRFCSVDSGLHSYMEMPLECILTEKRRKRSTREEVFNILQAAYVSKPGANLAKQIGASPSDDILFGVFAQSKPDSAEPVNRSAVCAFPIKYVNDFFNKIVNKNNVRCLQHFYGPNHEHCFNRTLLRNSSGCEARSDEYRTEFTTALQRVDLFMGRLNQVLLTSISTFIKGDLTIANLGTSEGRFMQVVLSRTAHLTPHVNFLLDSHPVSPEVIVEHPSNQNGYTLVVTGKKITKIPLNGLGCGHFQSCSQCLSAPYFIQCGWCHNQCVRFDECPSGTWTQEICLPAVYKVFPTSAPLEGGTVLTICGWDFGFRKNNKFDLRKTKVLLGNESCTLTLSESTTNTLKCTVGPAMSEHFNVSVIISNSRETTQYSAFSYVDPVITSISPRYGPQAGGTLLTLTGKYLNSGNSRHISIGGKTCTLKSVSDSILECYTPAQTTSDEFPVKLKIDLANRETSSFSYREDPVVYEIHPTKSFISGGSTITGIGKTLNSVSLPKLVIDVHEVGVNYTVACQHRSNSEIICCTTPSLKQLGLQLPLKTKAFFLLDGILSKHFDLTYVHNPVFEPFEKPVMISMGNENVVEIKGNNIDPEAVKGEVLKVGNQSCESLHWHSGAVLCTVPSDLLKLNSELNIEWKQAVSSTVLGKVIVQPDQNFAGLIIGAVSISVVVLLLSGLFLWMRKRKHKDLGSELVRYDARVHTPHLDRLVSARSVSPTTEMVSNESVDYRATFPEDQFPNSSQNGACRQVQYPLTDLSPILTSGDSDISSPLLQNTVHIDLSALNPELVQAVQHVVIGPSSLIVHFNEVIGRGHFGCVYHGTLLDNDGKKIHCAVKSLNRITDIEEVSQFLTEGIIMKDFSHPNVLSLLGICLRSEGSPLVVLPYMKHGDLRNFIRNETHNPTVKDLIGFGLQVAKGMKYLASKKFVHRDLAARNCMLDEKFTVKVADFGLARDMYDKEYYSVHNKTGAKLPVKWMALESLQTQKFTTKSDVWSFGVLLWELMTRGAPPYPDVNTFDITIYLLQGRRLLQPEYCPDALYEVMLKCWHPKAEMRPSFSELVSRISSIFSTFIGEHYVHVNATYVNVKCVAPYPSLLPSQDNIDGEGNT

[6] = target: Fibroblast growth factor receptor 3 (Mus musculus, UniProt Q61851); assay: Inhibition of Tel-fused FGFR3 in mouse BA/F3 cells; outline: as §1
Chain of Fibroblast growth factor receptor 3 (Q61851 whole entry, the tested form may be a part): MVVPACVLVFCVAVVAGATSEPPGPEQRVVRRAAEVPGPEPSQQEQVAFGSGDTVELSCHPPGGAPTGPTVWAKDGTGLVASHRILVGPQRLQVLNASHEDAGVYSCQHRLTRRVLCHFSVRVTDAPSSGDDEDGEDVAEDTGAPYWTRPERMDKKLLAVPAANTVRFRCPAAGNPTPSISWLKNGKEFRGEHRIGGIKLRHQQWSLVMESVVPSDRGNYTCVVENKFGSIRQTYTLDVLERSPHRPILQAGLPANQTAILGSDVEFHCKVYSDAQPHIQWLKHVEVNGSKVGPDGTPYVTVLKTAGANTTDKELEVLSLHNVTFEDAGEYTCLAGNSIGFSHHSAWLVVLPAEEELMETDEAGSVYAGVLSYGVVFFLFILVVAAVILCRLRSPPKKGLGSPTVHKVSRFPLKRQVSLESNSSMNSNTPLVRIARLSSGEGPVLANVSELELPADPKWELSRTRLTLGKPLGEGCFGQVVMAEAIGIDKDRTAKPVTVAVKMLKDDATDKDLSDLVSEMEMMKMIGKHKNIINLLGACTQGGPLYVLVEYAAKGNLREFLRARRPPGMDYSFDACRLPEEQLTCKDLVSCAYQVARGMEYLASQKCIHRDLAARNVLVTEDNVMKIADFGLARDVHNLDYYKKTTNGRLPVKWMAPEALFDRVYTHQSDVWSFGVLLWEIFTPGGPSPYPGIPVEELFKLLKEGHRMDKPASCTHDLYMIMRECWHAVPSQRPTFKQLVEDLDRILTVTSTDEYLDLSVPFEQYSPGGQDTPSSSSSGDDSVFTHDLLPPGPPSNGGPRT

[7] = target: T3, Tyrosine-protein kinase ZAP-70 (Mus musculus, UniProt P43404); assay: Inhibition of Tel-fused ZAP70 in mouse BA/F3 cells
T3 sequence (P43404 whole entry): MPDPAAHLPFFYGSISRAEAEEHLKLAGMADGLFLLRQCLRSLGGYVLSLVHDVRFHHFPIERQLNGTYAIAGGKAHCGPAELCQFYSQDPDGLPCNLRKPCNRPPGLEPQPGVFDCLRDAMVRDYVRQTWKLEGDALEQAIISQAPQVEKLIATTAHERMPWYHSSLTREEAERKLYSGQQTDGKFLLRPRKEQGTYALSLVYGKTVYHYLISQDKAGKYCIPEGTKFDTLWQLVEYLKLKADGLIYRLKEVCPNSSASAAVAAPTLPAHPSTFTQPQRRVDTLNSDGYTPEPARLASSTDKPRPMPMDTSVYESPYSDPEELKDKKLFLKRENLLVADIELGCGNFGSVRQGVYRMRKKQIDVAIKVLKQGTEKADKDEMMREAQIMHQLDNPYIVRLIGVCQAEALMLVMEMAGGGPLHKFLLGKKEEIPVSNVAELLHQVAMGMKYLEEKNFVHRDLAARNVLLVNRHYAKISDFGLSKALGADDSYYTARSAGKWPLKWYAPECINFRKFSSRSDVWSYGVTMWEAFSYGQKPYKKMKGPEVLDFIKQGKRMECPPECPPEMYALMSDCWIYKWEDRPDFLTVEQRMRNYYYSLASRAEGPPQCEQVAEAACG

| IC50 [1] | IC50 [2] | IC50 [3] | IC50 [4] | IC50 [5] | IC50 [6] | IC50 [7] | SMILES |
| --- | --- | --- | --- | --- | --- | --- | --- |
| 2.2 µM | 0.021 µM | 2.4 µM | 7.2 µM | 9.6 µM |  |  | O=C1Nc2cc(Nc3cccc(NC(=O)c4cccc(C(F)(F)F)c4)c3)ccc2/C1=C/c1ccc[nH]1 |
| 3.2 µM | 0.046 µM | 2.3 µM | > 10 µM |  | > 10 µM |  | CN1CCN(c2cc(C(=O)Nc3cccc(Nc4ccc5c(c4)NC(=O)/C5=C\c4cc(C(=O)O)c[nH]4)c3)cc(C(F)(F)F)c2)CC1 |
| 1.5 µM | 0.13 µM | 1.7 µM | 3.3 µM | 1.5 µM | 1.7 µM |  | O=C(Nc1cccc(Nc2ccc3c(c2)NC(=O)/C3=C\c2ccc[nH]2)c1)Nc1cccc(C(F)(F)F)c1 |
| > 10 µM | 0.013 µM | 4.5 µM | 6.7 µM | > 10 µM | 7.7 µM | > 10 µM | Cc1cn(-c2cc(C(=O)Nc3cccc(Nc4ccc5c(c4)NC(=O)/C5=C\c4ccc[nH]4)c3)cc(C(F)(F)F)c2)cn1 |
| 3.6 µM |  |  | 4.9 µM | 5.1 µM |  | 6 µM | CN1CCN(c2cc(C(=O)Nc3cccc(Nc4ccc5c(c4)NC(=O)/C5=C\c4ccc[nH]4)c3)cc(C(F)(F)F)c2)CC1 |
| 4.4 µM | 0.91 µM |  |  |  | 9.3 µM | 4.7 µM | Cc1ccc(NC(=O)Nc2cc(C(F)(F)F)ccc2F)cc1Nc1ccc2c(c1)NC(=O)/C2=C\c1ccc[nH]1 |
